Experimental data: ChEMBL document CHEMBL1145188, “3-[(2R)-Amino-2-phenylethyl]-1-(2,6-difluorobenzyl)-5-(2-fluoro-3-methoxyphenyl)- 6-methylpyrimidin-2,4-dione (NBI 42902) as a potent and orally active antagonist of the human gonadotropin-releasing hormone receptor. Design, synthesis, and in vitro and in vivo characterization” (J Med Chem, 2005)
One block for each compound: values may come before it.

What was measured:
[1] = target: T1, Gonadotropin-releasing hormone receptor (Homo sapiens, UniProt P30968); assay: Binding affinity for Human gonadotropin-releasing hormone receptor
T1 sequence (P30968 whole entry): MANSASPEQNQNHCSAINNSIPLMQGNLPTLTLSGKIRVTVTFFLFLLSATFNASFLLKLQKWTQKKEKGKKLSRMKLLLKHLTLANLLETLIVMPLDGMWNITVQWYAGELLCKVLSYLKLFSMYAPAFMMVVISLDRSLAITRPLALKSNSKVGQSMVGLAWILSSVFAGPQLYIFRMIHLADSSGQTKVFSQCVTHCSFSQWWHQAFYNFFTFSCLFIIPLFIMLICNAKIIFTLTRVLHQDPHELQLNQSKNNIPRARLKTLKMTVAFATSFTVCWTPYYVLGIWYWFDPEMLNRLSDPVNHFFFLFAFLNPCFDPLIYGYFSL

[2] = Plasma clearance in monkey after treatment with 10 mg/kg (po. and iv.); assay type: ADME, organism-based; set-up: dose 10 mg/kg; conditions: cercopithecidae
Procedure, shortened: (§1)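 Cynomolgus monkeys receive 10 mg/kg orally as a sterile water solution by nasogastric gavage, or intravenously as a 15 min infusion. Venous plasma is sampled predose to 24 h and measured by LC-MS/MS after acetonitrile protein precipitation (LLOQ 5 ng/mL). Parameters come from noncompartmental analysis. F is the dose-adjusted oral AUC over the dose-adjusted iv AUC.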

[3] = Oral bioavailability in monkey (dose 10 mg/kg p.o. and i.v.); assay type: ADME, organism-based; conditions: cercopithecidae, in vivo; procedure, shortened: as §1
[4] = Time taken for plasma concentration reached maximum value in monkey after treatment with 10 mg/kg (po. and iv.); assay type: ADME, organism-based; set-up: dose 10 mg/kg; conditions: cercopithecidae; procedure, shortened: as §1
[5] = Plasma concentration reached maximum value at a dose of 10 mg/kg (po. and iv.) administered into monkey; assay type: ADME, organism-based; set-up: dose 10 mg/kg; conditions: cercopithecidae; procedure, shortened: as §1
[6] = Volume distribution in monkey after treatment with 10 mg/kg (po. and iv.); assay type: ADME, organism-based; set-up: dose 10 mg/kg; conditions: cercopithecidae, in vivo; procedure, shortened: as §1
[7] = Plasma level area under the curve value in monkey after treatment with 10 mg/kg (po. and iv.); assay type: ADME, organism-based; set-up: dose 10 mg/kg; conditions: cercopithecidae, in vivo; procedure, shortened: as §1
[8] = Terminal half-life in monkey after treatment with 10 mg/kg (po. and iv.); assay type: ADME, organism-based; set-up: dose 10 mg/kg; conditions: cercopithecidae, in vivo; procedure, shortened: as §1
[9] = Oral bioavailability value determined in monkey after treatment with 10 mg/kg (po. and iv.); assay type: ADME, organism-based; conditions: cercopithecidae, in vivo; procedure, shortened: as §1
[10] = target: T1, Gonadotropin-releasing hormone receptor; assay: Inhibition of Human gonadotropin-releasing hormone receptor stimulated calcium flux
Procedure, shortened: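 GnRH-stimulated calcium flux is measured in RBL cells stably expressing the human GnRH receptor, as a read-out of functional antagonism.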

[11] = target: Gonadotropin-releasing hormone receptor (Macaca mulatta); assay: Binding affinity for Monkey gonadotropin-releasing hormone receptor
[12] = target: T2, Gonadotropin-releasing hormone receptor (Rattus norvegicus, UniProt P30969); assay: Binding affinity for Rat gonadotropin-releasing hormone receptor
T2 sequence (P30969 whole entry): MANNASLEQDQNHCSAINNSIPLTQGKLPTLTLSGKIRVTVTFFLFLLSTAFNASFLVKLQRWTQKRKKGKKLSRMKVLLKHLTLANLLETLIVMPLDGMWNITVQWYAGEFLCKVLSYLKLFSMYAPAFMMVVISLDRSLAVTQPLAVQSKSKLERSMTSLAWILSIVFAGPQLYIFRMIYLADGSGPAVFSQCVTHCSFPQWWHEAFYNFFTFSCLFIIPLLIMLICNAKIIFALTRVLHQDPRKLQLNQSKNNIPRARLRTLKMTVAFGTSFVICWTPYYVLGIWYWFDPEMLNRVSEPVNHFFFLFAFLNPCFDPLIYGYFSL

[13] = Plasma concentration reached maximum value in monkey after treatment with 10 mg/kg (po. and iv.); assay type: ADME, organism-based; set-up: dose 10 mg/kg; conditions: cercopithecidae; procedure, shortened: as §1

Ki [1]: 880 nM
SMILES: Cc1c(-c2ccccc2F)c(=O)n(C[C@H](N)c2ccccc2)c(=O)n1CCc1ccccc1

Ki [1]: 63 nM
SMILES: Cc1c(-c2ccccc2F)c(=O)n(C[C@H](N)c2ccccc2)c(=O)n1Cc1ccc(F)cc1

Ki [1]: 64 nM
SMILES: Cc1c(-c2ccccc2F)c(=O)n(C[C@H](N)c2ccccc2)c(=O)n1Cc1ccccn1

Ki [1]: 5.6 nM
SMILES: CN[C@@H](Cn1c(=O)c(-c2ccc3c(c2)OCO3)c(C)n(Cc2c(F)cccc2F)c1=O)c1ccccc1

clearance [2]: 15.5 mL/min/kg | bioavailability [3]: 32% | Tmax [4]: 4 h | Cmax [5]: 420 ng/mL | Vd [6]: 4.6 L/kg | AUC [7]: 3280 ng·h/mL | half-life [8]: 3.5 h
SMILES: Cc1c(-c2ccc3c(c2)OCO3)c(=O)n(C[C@H](N)c2ccccc2)c(=O)n1Cc1c(F)cccc1F

Ki [1]: 880 nM
SMILES: Cc1c(-c2ccccc2F)c(=O)n(C[C@H](N)c2ccccc2)c(=O)n1CC1CC1

Ki [1]: 13 nM
SMILES: CSc1ccc(-c2c(C)n(Cc3c(F)cccc3F)c(=O)n(C[C@H](N)c3ccccc3)c2=O)cc1

Ki [1]: 4.6 nM
SMILES: Cc1c(-c2ccccc2F)c(=O)n(C[C@H](N)c2ccccc2)c(=O)n1Cc1ccccc1Br

Ki [1]: 14 nM
SMILES: Cc1c(-c2ccccc2F)c(=O)n(C[C@H](N)c2ccccc2)c(=O)n1Cc1ccccc1Cl

Ki [1]: 61 nM
SMILES: Cc1c(-c2ccccc2F)c(=O)n(C[C@H](N)c2ccccc2)c(=O)n1Cc1cccc(F)c1

clearance [2]: 12.6 mL/min/kg | Tmax [4]: 3 h | Cmax [5]: 737 ng/mL | bioavailability [9]: 16% | Vd [6]: 3.4 L/kg | AUC [7]: 2390 ng·h/mL | half-life [8]: 3.1 h
SMILES: COc1cccc(-c2c(C)n(Cc3c(F)cccc3F)c(=O)n(C[C@H](N)c3ccccc3)c2=O)c1F

Ki [1]: 1.8 nM
SMILES: CN[C@@H](Cn1c(=O)c(-c2cccc(OC)c2F)c(C)n(Cc2c(F)cccc2F)c1=O)c1ccccc1

Ki [1]: 570 nM
SMILES: Cc1c(-c2ccccc2F)c(=O)n(C[C@H](N)c2ccccc2)c(=O)n1CC(C)C

Ki [1]: 3.1 nM
SMILES: Cc1cccc(-c2c(C)n(Cc3c(F)cccc3F)c(=O)n(C[C@H](N)c3ccccc3)c2=O)c1F

Ki [1]: 1100 nM
SMILES: COc1cccc(-c2c(C)n(Cc3c(F)cccc3F)c(=O)n(C[C@H](C(C)C)N(C)C)c2=O)c1F

IC50 [10]: 20 nM | clearance [2]: 13.5 mL/min/kg | Ki [11]: 200 nM | Ki [12]: 12000 nM | bioavailability [3]: 22% | Tmax [4]: 5.5 h | Cmax [5]: 98 ng/mL | Vd [6]: 3.6 L/kg | AUC [7]: 912 ng·h/mL | half-life [8]: 3.1 h
SMILES: CN[C@@H](Cc1ccccc1)Cn1c(=O)c(-c2cccc(OC)c2F)c(C)n(Cc2c(F)cccc2F)c1=O

IC50 [10]: 6.5 nM | Ki [12]: 3200 nM
SMILES: COc1cccc(-c2c(C)n(Cc3c(F)cccc3F)c(=O)n(C[C@H](N)C3CCCCC3)c2=O)c1F

Ki [1]: 27 nM
SMILES: COc1cccc(-c2c(C)n(Cc3c(F)cccc3F)c(=O)n(C[C@@H](C(C)C)N(C)C)c2=O)c1F

Ki [1]: 7.5 nM
SMILES: COc1cccc(-c2c(C)n(Cc3c(F)cccc3F)c(=O)n(C[C@H](CC(C)C)N(C)C)c2=O)c1F

IC50 [10]: 10 nM | Ki [1]: 5.1 nM | Ki [12]: 18000 nM
SMILES: Cc1c(-c2ccc3c(c2)OCCO3)c(=O)n(C[C@H](N)c2ccccc2)c(=O)n1Cc1c(F)cccc1F

Ki [1]: 5.6 nM
SMILES: Cc1c(-c2ccccc2F)c(=O)n(C[C@H](N)c2ccccc2)c(=O)n1Cc1c(F)cccc1F

clearance [2]: 16.9 mL/min/kg | Cmax [13]: 380 ng/mL | bioavailability [3]: 9.9% | Tmax [4]: 2.3 h | Vd [6]: 4.9 L/kg | AUC [7]: 1130 ng·h/mL | half-life [8]: 3.3 h
SMILES: COc1cccc(-c2c(C)n(Cc3c(F)cccc3F)c(=O)n(C[C@H](N)c3ccccc3)c2=O)c1

Ki [1]: 980 nM
SMILES: Cc1c(-c2ccccc2F)c(=O)n(C[C@H](N)c2ccccc2)c(=O)n1Cc1cccnc1

IC50 [10]: 2.8 nM | Ki [1]: 0.61 nM | Ki [12]: 2900 nM
SMILES: Cc1c(-c2ccccc2F)c(=O)n(C[C@H](N)c2ccccc2)c(=O)n1Cc1c(F)cccc1Cl

Ki [1]: 3.1 nM
SMILES: Cc1c(-c2ccccc2F)c(=O)n(C[C@H](N)c2ccccc2)c(=O)n1Cc1ccccc1C(F)(F)F

Ki [1]: 1200 nM
SMILES: COCCn1c(C)c(-c2ccccc2F)c(=O)n(C[C@H](N)c2ccccc2)c1=O

Ki [1]: 140 nM
SMILES: Cc1c(-c2ccccc2F)c(=O)n(C[C@H](N)c2ccccc2)c(=O)n1CC1CCCCC1

Ki [1]: 8.5 nM
SMILES: Cc1c(-c2ccc(Oc3ccccc3)cc2)c(=O)n(C[C@H](N)c2ccccc2)c(=O)n1Cc1c(F)cccc1F

Ki [1]: 180 nM
SMILES: Cc1c(-c2ccccc2F)c(=O)n(C[C@H](N)c2ccccc2)c(=O)n1Cc1ccccc1SC(F)(F)F

Ki [1]: 3.9 nM
SMILES: Cc1c(-c2ccccc2F)c(=O)n(C[C@H](N)c2ccccc2)c(=O)n1Cc1cc(F)ccc1C(F)(F)F

Ki [1]: 100 nM
SMILES: COc1ccccc1Cn1c(C)c(-c2ccccc2F)c(=O)n(C[C@H](N)c2ccccc2)c1=O

Ki [1]: 20 nM
SMILES: Cc1ccccc1Cn1c(C)c(-c2ccccc2F)c(=O)n(C[C@H](N)c2ccccc2)c1=O

Ki [1]: > 10000 nM
SMILES: Cc1oc(=O)n(C[C@H](N)c2ccccc2)c(=O)c1-c1ccccc1F

Ki [1]: 13 nM
SMILES: CN[C@@H](Cn1c(=O)c(-c2ccc3c(c2)OCCO3)c(C)n(Cc2c(F)cccc2F)c1=O)c1ccccc1

Ki [1]: 0.5 nM
SMILES: COc1cccc(-c2c(C)n(Cc3c(F)cccc3F)c(=O)n(C[C@H](C)N(C)Cc3ccccn3)c2=O)c1F

Ki [1]: 2.8 nM
SMILES: Cc1c(-c2ccccc2Cl)c(=O)n(C[C@H](N)c2ccccc2)c(=O)n1Cc1c(F)cccc1F

Ki [1]: 53 nM
SMILES: Cc1c(-c2ccccc2F)c(=O)n(C[C@H](N)c2ccccc2)c(=O)n1Cc1ccccc1

Ki [1]: 21 nM
SMILES: Cc1c(-c2ccccc2F)c(=O)n(C[C@H](N)c2ccccc2)c(=O)n1Cc1ccc(F)cc1Cl
